What was measured:
L1210 [1] = assay: Tested against L1210 resistant murine leukemia cells by MTT tetrazolium dye assay; type: functional, cell-based; settings: Mus musculus
How it was run: (§1)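 Suspension L1210 cells (drug-sensitive and multidrug-resistant lines), 50 000/well, drug added day 2 from DMSO stock serially diluted in PBS pH 7.4, 10^1–10^-5 μg/mL in half-log steps, final DMSO ≤0.1%; continuous 6-day exposure at 37 °C, 5% CO2; MTT added 4 h, formazan dissolved in DMSO, A570; percent of untreated control; six wells per concentration, IC50s averaged.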

L1210 [2] = assay: Tested against L1210 sensitive murine leukemia cells by MTT tetrazolium dye assay; type: functional, cell-based; settings: Mus musculus; how it was run: as §1
OVCAR-3 = assay: Tested against OVCAR-3 human ovarian cancer cells by sulforhodamine B (SRB) assay; type: functional, cell-based
How it was run: (§2)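 Adherent UACC375 melanoma and OVCAR3 ovarian cells, SRB assay: plating and dosing as for MTT (50 000/well, 10^1–10^-5 μg/mL half-log, DMSO ≤0.1%), 8-day exposure; fixed with 10% TCA 1 h at 4 °C, stained 30 min with 0.4% SRB in 1% acetic acid, dye dissolved in 10 mM Tris base pH 10.5, OD 564 nm; six wells per concentration, IC50s averaged.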

[3] = Tested against UACC375 human melanoma cancer cells by sulforhodamine B (SRB) assay; type: functional, cell-based; settings: Cancer cell lines; how it was run: as §2
[4] = Average mean for IC50 values in the four cell lines (UACC375,OVCAR3,L1210 sensitive,L1210 resistant); type: functional; parameters: unit not given here
How it was run: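 Mean of the IC50 values from the four tumor lines: UACC375 and OVCAR3 by SRB (8-day exposure), sensitive and resistant L1210 by MTT (6-day continuous exposure).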

[5] = Tested for in vitro for cardiotoxicity by performing neonatal rat heart myocyte assay method; type: functional
How it was run: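 Neonatal rat heart myocytes exposed to drug for 1 h; cytotoxicity read as cellular ATP/protein ratio relative to untreated controls; IC50 is the 1-h concentration halving this ratio.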

[6] = The quotient of the IC50 is the myocytes divided by the mean IC50 in the four cell lines (UACC375,OVCAR3,L1210 sensitive,L1210 resistant); type: ADME; settings: read-out: Toxicity ratio
How it was run: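 Ratio of the myocyte IC50 (1-h exposure, ATP/protein ratio read-out) to the mean tumor-cell IC50 across the four lines, UACC375 and OVCAR3 by SRB, sensitive and resistant L1210 by MTT.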

[7] = Acid dissociation constant was determined; type: ADME
How it was run: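 Hydrochloride salt (0.165 mmol) dissolved in 0.982 N HCl to give 1 mequiv acid beyond amine protonation; stirred and titrated with 0.926 N NaOH with pH-meter monitoring.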

COLO 480 = assay: Tested against human colon carcinoma COLO 480 cell line in vitro; type: functional, cell-based
How it was run: (§3)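 Human colon carcinoma lines, MTT assay: 50 000 cells/well, drug added day 2 (DMSO stock diluted in PBS pH 7.4, 10^1–10^-5 μg/mL half-log steps, final DMSO ≤0.1%), 6-day exposure at 37 °C, 5% CO2; MTT 4 h, formazan in DMSO read at 570 nm vs untreated control; six wells per concentration, IC50 averaged.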

COLO 205 = assay: Tested against human colon carcinoma COLO 205 cell line in vitro; type: functional, cell-based; how it was run: as §3
HCT-15 = assay: Tested against human colon carcinoma HCT 15 cell line in vitro; type: functional, cell-based; how it was run: as §3
HT-29 = assay: Tested against human colon carcinoma HT 29 cell line in vitro; type: functional, cell-based; how it was run: as §3
L1210 [8] = assay: Tested for percent increase in life span in L1210 leukemia cells after intraperitoneal dose of 15 mg/kg in mice; type: functional; settings: Mus musculus, L1210, ip
How it was run: (§4)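 Standard NCI protocol: leukemia cells implanted intraperitoneally, with drug given ip on days 1, 5 and 9. Read-out is percent increase in life span, 100 × (treated life span − control life span)/control life span.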

L1210 [9] = assay: Tested for percent increase in life span in L1210 leukemia cells after intraperitoneal dose of 30 mg/kg in mice; type: functional; settings: Mus musculus, L1210, ip; how it was run: as §4
L1210 [10] = assay: Tested for percent increase in life span in L1210 leukemia cells after intraperitoneal dose of 45 mg/kg in mice; type: functional; settings: Mus musculus, L1210, ip; how it was run: as §4
L1210 [11] = assay: Tested for percent increase in life span in L1210 leukemia cells after intraperitoneal dose of 5 mg/kg in mice; type: functional; settings: Mus musculus, L1210, ip
How it was run: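 Standard NCI protocol: leukemia cells implanted intraperitoneally, with drug given ip once daily on days 1–5. Read-out is percent increase in life span, 100 × (treated life span − control life span)/control life span.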

LoVo = assay: Tested against human colon carcinoma LoVo cell line in vitro; type: functional, cell-based; how it was run: as §3
B16 [12] = assay: Tested for percent tumor growth inhibition in B16 melanoma cells after intraperitoneal dose of 15 mg/kg in mice; settings: Mus musculus, B16, ip; read-out: TGI
B16 [13] = assay: Tested for percent tumor growth inhibition in B16 melanoma cells after intraperitoneal dose of 30 mg/kg in mice; settings: Mus musculus, B16, ip; read-out: TGI

Row | IC50 (L1210 [1]) | IC50 (L1210 [2]) | IC50 (OVCAR-3) | SMILES | IC50 [3] | Average [4] | IC50 [5] | selectivity ratio [6] | pKa [7] | IC50 (COLO 480) | IC50 (COLO 205) | IC50 (HCT-15) | IC50 (HT-29) | ILS at 15 mg/kg (L1210 [8]) | ILS at 30 mg/kg (L1210 [9]) | ILS at 45 mg/kg (L1210 [10]) | ILS at 5 mg/kg (L1210 [11]) | IC50 (LoVo) | inhibition in vivo at 15 mg/kg (B16 [12]) | inhibition in vivo at 30 mg/kg (B16 [13])
1 | 0.148 µM | 0.207 µM | 2.43 µM | O=C1c2cccc3cc4ccccc4c(c23)C(=O)N1c1ncc[nH]1 | 1.62 µM | 1103 | – | – | – | – | – | – | – | – | – | – | – | – | – | –
2 | 0.554 µM | 0.544 µM | 1.94 µM | O=C1c2cccc3cc4ccccc4c(c23)C(=O)N1c1cccnc1 | 2.49 µM | 1380 | > 25 µM | > 20 | – | – | – | – | – | – | – | – | – | – | – | –
3 | 0.051 µM | 0.051 µM | 0.089 µM | O=C1c2cccc3cc4ccccc4c(c23)C(=O)N1CCN1CCCCC1 | 0.178 µM | 92 | 10.4 µM | 13 | – | – | – | – | – | – | – | – | – | – | – | –
4 | 0.512 µM | 0.512 µM | 0.639 µM | O=C1c2cccc3cc4ccccc4c(c23)C(=O)N1CCN1CCOCC1 | 0.511 µM | 544 | > 25 µM | > 50 | – | – | – | – | – | – | – | – | – | – | – | –
5 | 0.0206 µM | 0.01 µM | 0.044 µM | CNCCN1C(=O)c2cccc3cc4ccccc4c(c23)C1=O | 0.059 µM | 33 | 7.06 µM | 211 | – | – | – | – | – | – | – | – | – | – | – | –
6 | 0.142 µM | 0.076 µM | 0.163 µM | O=C1c2cccc3cc4ccccc4c(c23)C(=O)N1CCCN(CCO)CCO | 0.217 µM | 150 | 8.91 µM | 60 | – | – | – | – | – | – | – | – | – | – | – | –
7 | 0.0118 µM | 0.0145 µM | 0.066 µM | O=C1c2cccc3cc4ccccc4c(c23)C(=O)N1CCN1CCCC1 | 0.039 µM | 33 | 0.92 µM | 28 | – | – | – | – | – | – | – | – | – | – | – | –
8 | 0.041 µM | 0.018 µM | 0.081 µM | O=C1c2cccc3cc4ccccc4c(c23)C(=O)N1CCNCCO | 0.067 µM | 52 | 0.943 µM | 18 | – | – | – | – | – | – | – | – | – | – | – | –
9 | 0.056 µM | 0.051 µM | 0.203 µM | CN1CCCC1CCN1C(=O)c2cccc3cc4ccccc4c(c23)C1=O (stereo not drawn) | 0.19 µM | 125 | 7.08 µM | 57 | – | – | – | – | – | – | – | – | – | – | – | –
10 | 0.463 µM | 0.174 µM | 1.97 µM | O=C1c2cccc3cc4ccccc4c(c23)C(=O)N1CCN1CCNCC1 | 0.463 µM | 767 | 6.71 µM | 8.8 | – | – | – | – | – | – | – | – | – | – | – | –
11 | 26.7 µM | 26.7 µM | 17.4 µM | O=C1c2cccc3cc4ccccc4c(c23)C(=O)N1Cc1ccccn1 | 12 µM | 20722 | > 25 µM | > 1 | – | – | – | – | – | – | – | – | – | – | – | –
12 | 1.79 µM | 0.187 µM | 16.2 µM | CN(C)c1ccc(N2C(=O)c3cccc4cc5ccccc5c(c34)C2=O)cc1 | 4.98 µM | 4537 | 37.3 µM | 8 | – | – | – | – | – | – | – | – | – | – | – | –
13 | 0.609 µM | 0.635 µM | 1.19 µM | CCN1CCCC(N2C(=O)c3cccc4cc5ccccc5c(c34)C2=O)C1 (stereo not drawn) | 1.65 µM | 1020 | 8.76 µM | 8.3 | – | – | – | – | – | – | – | – | – | – | – | –
14 | 0.055 µM | 0.036 µM | 0.214 µM | CCN1CCCC1CN1C(=O)c2cccc3cc4ccccc4c(c23)C1=O (stereo not drawn) | 0.119 µM | 106 | 15.2 µM | 143 | – | – | – | – | – | – | – | – | – | – | – | –
15 | 15.5 µM | 6.44 µM | 3.87 µM | O=C1c2cccc3cc4ccccc4c(c23)C(=O)N1CCc1ccccn1 | 6.44 µM | 8054 | > 25 µM | > 3 | 5.4 | – | – | – | – | – | – | – | – | – | – | –
16 | 0.082 µM | 0.054 µM | 0.462 µM | CN(C)CCCN1C(=O)c2cccc3cc4ccccc4c(c23)C1=O | 0.245 µM | 211 | 11.4 µM | 113 | 7.3 | – | – | – | – | – | – | – | – | – | – | –
17 | 2.67 µM | 1.87 µM | 8.02 µM | O=C1c2cccc3cc4ccccc4c(c23)C(=O)N1Cc1cccnc1 | 11.4 µM | 5983 | > 25 µM | > 4 | – | – | – | – | – | – | – | – | – | – | – | –

Row | SMILES | IC50 (L1210 [1]) | IC50 (L1210 [2]) | IC50 (OVCAR-3) | IC50 [3] | Average [4] | IC50 [5] | selectivity ratio [6] | pKa [7] | IC50 (COLO 480) | IC50 (COLO 205) | IC50 (HCT-15) | IC50 (HT-29) | ILS at 15 mg/kg (L1210 [8]) | ILS at 30 mg/kg (L1210 [9]) | ILS at 45 mg/kg (L1210 [10]) | ILS at 5 mg/kg (L1210 [11]) | IC50 (LoVo) | inhibition in vivo at 15 mg/kg (B16 [12]) | inhibition in vivo at 30 mg/kg (B16 [13])
18 | CN(C)CCN1C(=O)c2cccc3cc4ccccc4c(c23)C1=O [AZONAFIDE] | 0.007 µM | 0.007 µM | 0.057 µM | 0.071 µM | 36 | 1.98 µM | 56 | 7.3 | 0.003 µM | 0.036 µM | 0.008 µM | 0.063 µM | 25% | 62.5% | 79% | 90% | 0.006 µM | 74% | –
19 | CN(C)CCN1C(=O)c2cccc3cc(N)cc(c23)C1=O [AMONAFIDE] | 0.625 µM | 0.625 µM | 2.18 µM | 2.03 µM | 1365 | 48.4 µM | 36 | 7.3 | – | – | – | – | – | 45% | 87.5% | – | – | – | 23%
20 | O=C1c2cccc3cc4ccccc4c(c23)C(=O)N1N1CC1 | 0.791 µM | 0.791 µM | 7.91 µM | 2.53 µM | 3006 | – | – | – | – | – | – | – | – | – | – | – | – | – | –
